Measurements: ChEMBL document CHEMBL1123153, “Synthesis and antitumor and antiviral properties of 5-alkyl-2'-deoxyuridines, 3',5'-cyclic monophosphates, and neutral cyclic triesters” (1986)
≈ marks a conversion by molar mass, not a printed value.

system: Human alphaherpesvirus 2; experiment: Antiviral activity against Herpes Simplex Virus-2(196); format: functional; details: not given

Compound | MIC50 [µg/mL]
CCCc1cn([C@H]2C[C@H](O)[C@@H](CO)O2)c(=O)[nH]c1=O | 40 (≈ 148 µM)
CCCCCCc1cn([C@H]2C[C@@H]3OP(=O)(O)OC[C@H]3O2)c(=O)[nH]c1=O.N | > 400
CCCCc1cn([C@H]2C[C@@H]3OP(=O)(O)OC[C@H]3O2)c(=O)[nH]c1=O.N | > 400
CCCCCc1cn([C@H]2C[C@@H]3OP(=O)(O)OC[C@H]3O2)c(=O)[nH]c1=O.N | > 400
CCCCc1cn([C@H]2C[C@H](O)[C@@H](CO)O2)c(=O)[nH]c1=O | > 400
CCc1cn([C@H]2C[C@@H]3OP(=O)(O)OC[C@H]3O2)c(=O)[nH]c1=O.N | 150
CCCCCCCCc1cn([C@H]2C[C@@H]3OP(=O)(O)OC[C@H]3O2)c(=O)[nH]c1=O.N | > 200

system: Human alphaherpesvirus 2; experiment: Antiviral activity against Herpes Simplex Virus-2(G); format: functional; details: not given

Compound | MIC50 [µg/mL]
CCCc1cn([C@H]2C[C@H](O)[C@@H](CO)O2)c(=O)[nH]c1=O | 10 (≈ 37 µM)
CCCCCCc1cn([C@H]2C[C@@H]3OP(=O)(O)OC[C@H]3O2)c(=O)[nH]c1=O.N | > 400
CCCCc1cn([C@H]2C[C@@H]3OP(=O)(O)OC[C@H]3O2)c(=O)[nH]c1=O.N | > 400
CCCCCc1cn([C@H]2C[C@@H]3OP(=O)(O)OC[C@H]3O2)c(=O)[nH]c1=O.N | > 400
CCCCc1cn([C@H]2C[C@H](O)[C@@H](CO)O2)c(=O)[nH]c1=O | 150 (≈ 528 µM)
CCc1cn([C@H]2C[C@@H]3OP(=O)(O)OC[C@H]3O2)c(=O)[nH]c1=O.N | 10
CCCCCCCCc1cn([C@H]2C[C@@H]3OP(=O)(O)OC[C@H]3O2)c(=O)[nH]c1=O.N | > 200

system: Human alphaherpesvirus 2; experiment: Antiviral activity against Herpes Simplex Virus-2(Lyons); format: functional; details: not given

Compound | MIC50 [µg/mL]
CCCc1cn([C@H]2C[C@H](O)[C@@H](CO)O2)c(=O)[nH]c1=O | 7 (≈ 25.9 µM)
CCCCCCc1cn([C@H]2C[C@@H]3OP(=O)(O)OC[C@H]3O2)c(=O)[nH]c1=O.N | 300
CCCCc1cn([C@H]2C[C@@H]3OP(=O)(O)OC[C@H]3O2)c(=O)[nH]c1=O.N | 300
CCCCCc1cn([C@H]2C[C@@H]3OP(=O)(O)OC[C@H]3O2)c(=O)[nH]c1=O.N | > 400
CCCCc1cn([C@H]2C[C@H](O)[C@@H](CO)O2)c(=O)[nH]c1=O | 20 (≈ 70.3 µM)
CCc1cn([C@H]2C[C@@H]3OP(=O)(O)OC[C@H]3O2)c(=O)[nH]c1=O.N | 7
CCCCCCCCc1cn([C@H]2C[C@@H]3OP(=O)(O)OC[C@H]3O2)c(=O)[nH]c1=O.N | > 200

system: Human alphaherpesvirus 1; experiment: Antiviral activity against Herpes Simplex Virus-1(F); format: functional; details: not given

Compound | MIC50 [µg/mL]
CCCc1cn([C@H]2C[C@H](O)[C@@H](CO)O2)c(=O)[nH]c1=O | 7 (≈ 25.9 µM)
CCCCCCc1cn([C@H]2C[C@@H]3OP(=O)(O)OC[C@H]3O2)c(=O)[nH]c1=O.N | > 400
CCCCc1cn([C@H]2C[C@@H]3OP(=O)(O)OC[C@H]3O2)c(=O)[nH]c1=O.N | > 400
CCCCCc1cn([C@H]2C[C@@H]3OP(=O)(O)OC[C@H]3O2)c(=O)[nH]c1=O.N | > 400
CCCCc1cn([C@H]2C[C@H](O)[C@@H](CO)O2)c(=O)[nH]c1=O | 70 (≈ 246 µM)
CCc1cn([C@H]2C[C@@H]3OP(=O)(O)OC[C@H]3O2)c(=O)[nH]c1=O.N | 70
CCCCCCCCc1cn([C@H]2C[C@@H]3OP(=O)(O)OC[C@H]3O2)c(=O)[nH]c1=O.N | > 200

system: Human alphaherpesvirus 1; experiment: Antiviral activity against Herpes Simplex Virus-1(KOS); format: functional; details: not given

Compound | MIC50 [µg/mL]
CCCc1cn([C@H]2C[C@H](O)[C@@H](CO)O2)c(=O)[nH]c1=O | 2 (≈ 7.4 µM)
CCCCCCc1cn([C@H]2C[C@@H]3OP(=O)(O)OC[C@H]3O2)c(=O)[nH]c1=O.N | > 400
CCCCc1cn([C@H]2C[C@@H]3OP(=O)(O)OC[C@H]3O2)c(=O)[nH]c1=O.N | > 400
CCCCCc1cn([C@H]2C[C@@H]3OP(=O)(O)OC[C@H]3O2)c(=O)[nH]c1=O.N | > 400
CCCCc1cn([C@H]2C[C@H](O)[C@@H](CO)O2)c(=O)[nH]c1=O | 20 (≈ 70.3 µM)
CCc1cn([C@H]2C[C@@H]3OP(=O)(O)OC[C@H]3O2)c(=O)[nH]c1=O.N | 70
CCCCCCCCc1cn([C@H]2C[C@@H]3OP(=O)(O)OC[C@H]3O2)c(=O)[nH]c1=O.N | > 200

system: Human alphaherpesvirus 1; experiment: Antiviral activity against Herpes Simplex Virus-1 (McIntyre); format: functional; details: not given

Compound | MIC50 [µg/mL]
CCCc1cn([C@H]2C[C@H](O)[C@@H](CO)O2)c(=O)[nH]c1=O | 2 (≈ 7.4 µM)
CCCCCCc1cn([C@H]2C[C@@H]3OP(=O)(O)OC[C@H]3O2)c(=O)[nH]c1=O.N | > 400
CCCCc1cn([C@H]2C[C@@H]3OP(=O)(O)OC[C@H]3O2)c(=O)[nH]c1=O.N | > 400
CCCCCc1cn([C@H]2C[C@@H]3OP(=O)(O)OC[C@H]3O2)c(=O)[nH]c1=O.N | > 400
CCCCc1cn([C@H]2C[C@H](O)[C@@H](CO)O2)c(=O)[nH]c1=O | 20 (≈ 70.3 µM)
CCc1cn([C@H]2C[C@@H]3OP(=O)(O)OC[C@H]3O2)c(=O)[nH]c1=O.N | 70
CCCCCCCCc1cn([C@H]2C[C@@H]3OP(=O)(O)OC[C@H]3O2)c(=O)[nH]c1=O.N | > 200

system: L1210; experiment: Cytostatic activity against proliferation of L1210/0 cells; format: functional; details: Mus musculus, read-out: ID50 (the source's name)
Method in brief: (§1)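 Murine leukemia L1210 cells: parental L1210/0 and L1210/BdUrd, a thymidine-kinase-deficient mutant selected from L1210/0 by growth in the presence of 260 µg/mL 5-bromo-2'-deoxyuridine. Value is the dose inhibiting tumor cell proliferation by 50% (ID50).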

Compound | IC50 [µg/mL]
CCCc1cn([C@H]2C[C@H](O)[C@@H](CO)O2)c(=O)[nH]c1=O | > 500
CCCCCCc1cn([C@H]2C[C@@H]3OP(=O)(O)OC[C@H]3O2)c(=O)[nH]c1=O.N | > 500
CCCCc1cn([C@H]2C[C@@H]3OP(=O)(O)OC[C@H]3O2)c(=O)[nH]c1=O.N | 28.4
CCCCCc1cn([C@H]2C[C@@H]3OP(=O)(O)OC[C@H]3O2)c(=O)[nH]c1=O.N | > 500
CCCCc1cn([C@H]2C[C@H](O)[C@@H](CO)O2)c(=O)[nH]c1=O | > 500
CCc1cn([C@H]2C[C@@H]3OP(=O)(O)OC[C@H]3O2)c(=O)[nH]c1=O.N | 55
CCCCCCCCc1cn([C@H]2C[C@@H]3OP(=O)(O)OC[C@H]3O2)c(=O)[nH]c1=O.N | 164

system: L1210; experiment: Cytostatic activity against proliferation of L1210/BdU cells; format: functional; details: Mus musculus, read-out: ID50 (the source's name); method in brief: as §1

Compound | IC50 [µg/mL]
CCCc1cn([C@H]2C[C@H](O)[C@@H](CO)O2)c(=O)[nH]c1=O | > 500
CCCCCCc1cn([C@H]2C[C@@H]3OP(=O)(O)OC[C@H]3O2)c(=O)[nH]c1=O.N | > 500
CCCCc1cn([C@H]2C[C@@H]3OP(=O)(O)OC[C@H]3O2)c(=O)[nH]c1=O.N | 33.5
CCCCCc1cn([C@H]2C[C@@H]3OP(=O)(O)OC[C@H]3O2)c(=O)[nH]c1=O.N | > 500
CCCCc1cn([C@H]2C[C@H](O)[C@@H](CO)O2)c(=O)[nH]c1=O | > 500
CCc1cn([C@H]2C[C@@H]3OP(=O)(O)OC[C@H]3O2)c(=O)[nH]c1=O.N | > 500
CCCCCCCCc1cn([C@H]2C[C@@H]3OP(=O)(O)OC[C@H]3O2)c(=O)[nH]c1=O.N | 193

system: Raji; experiment: Cytostatic activity against proliferation of Raji/0 cells; format: functional; details: Homo sapiens, read-out: ID50 (the source's name)

Compound | IC50 [µg/mL]
CCCc1cn([C@H]2C[C@H](O)[C@@H](CO)O2)c(=O)[nH]c1=O | > 500
CCCCCCc1cn([C@H]2C[C@@H]3OP(=O)(O)OC[C@H]3O2)c(=O)[nH]c1=O.N | > 500
CCCCc1cn([C@H]2C[C@@H]3OP(=O)(O)OC[C@H]3O2)c(=O)[nH]c1=O.N | 82
CCCCCc1cn([C@H]2C[C@@H]3OP(=O)(O)OC[C@H]3O2)c(=O)[nH]c1=O.N | > 500
CCCCc1cn([C@H]2C[C@H](O)[C@@H](CO)O2)c(=O)[nH]c1=O | > 500
CCc1cn([C@H]2C[C@@H]3OP(=O)(O)OC[C@H]3O2)c(=O)[nH]c1=O.N | 60
CCCCCCCCc1cn([C@H]2C[C@@H]3OP(=O)(O)OC[C@H]3O2)c(=O)[nH]c1=O.N | 165

system: Raji; experiment: Cytostatic activity against proliferation of Raji/TK cells; format: functional; details: Homo sapiens, read-out: ID50 (the source's name)

Compound | IC50 [µg/mL]
CCCc1cn([C@H]2C[C@H](O)[C@@H](CO)O2)c(=O)[nH]c1=O | > 500
CCCCCCc1cn([C@H]2C[C@@H]3OP(=O)(O)OC[C@H]3O2)c(=O)[nH]c1=O.N | > 500
CCCCc1cn([C@H]2C[C@@H]3OP(=O)(O)OC[C@H]3O2)c(=O)[nH]c1=O.N | 165
CCCCCc1cn([C@H]2C[C@@H]3OP(=O)(O)OC[C@H]3O2)c(=O)[nH]c1=O.N | > 500
CCCCc1cn([C@H]2C[C@H](O)[C@@H](CO)O2)c(=O)[nH]c1=O | > 500
CCc1cn([C@H]2C[C@@H]3OP(=O)(O)OC[C@H]3O2)c(=O)[nH]c1=O.N | > 500
CCCCCCCCc1cn([C@H]2C[C@@H]3OP(=O)(O)OC[C@H]3O2)c(=O)[nH]c1=O.N | 184

system: Vesicular stomatitis virus; experiment: Antiviral activity against vesicular stomatitis virus; format: functional; details: not given

Compound | MIC50 [µg/mL]
CCCc1cn([C@H]2C[C@H](O)[C@@H](CO)O2)c(=O)[nH]c1=O | > 200
CCCCCCc1cn([C@H]2C[C@@H]3OP(=O)(O)OC[C@H]3O2)c(=O)[nH]c1=O.N | > 400
CCCCc1cn([C@H]2C[C@@H]3OP(=O)(O)OC[C@H]3O2)c(=O)[nH]c1=O.N | > 400
CCCCCc1cn([C@H]2C[C@@H]3OP(=O)(O)OC[C@H]3O2)c(=O)[nH]c1=O.N | > 400
CCCCc1cn([C@H]2C[C@H](O)[C@@H](CO)O2)c(=O)[nH]c1=O | > 400
CCc1cn([C@H]2C[C@@H]3OP(=O)(O)OC[C@H]3O2)c(=O)[nH]c1=O.N | > 400
CCCCCCCCc1cn([C@H]2C[C@@H]3OP(=O)(O)OC[C@H]3O2)c(=O)[nH]c1=O.N | > 200

system: Vaccinia virus; experiment: Antiviral activity against vaccinia virus; format: functional; details: Orthopoxvirus vaccinia

Compound | MIC50 [µg/mL]
CCCc1cn([C@H]2C[C@H](O)[C@@H](CO)O2)c(=O)[nH]c1=O | 200 (≈ 740 µM)
CCCCCCc1cn([C@H]2C[C@@H]3OP(=O)(O)OC[C@H]3O2)c(=O)[nH]c1=O.N | > 400
CCCCc1cn([C@H]2C[C@@H]3OP(=O)(O)OC[C@H]3O2)c(=O)[nH]c1=O.N | 300
CCCCCc1cn([C@H]2C[C@@H]3OP(=O)(O)OC[C@H]3O2)c(=O)[nH]c1=O.N | > 400
CCCCc1cn([C@H]2C[C@H](O)[C@@H](CO)O2)c(=O)[nH]c1=O | 300 (≈ 1060 µM)
CCc1cn([C@H]2C[C@@H]3OP(=O)(O)OC[C@H]3O2)c(=O)[nH]c1=O.N | 70
CCCCCCCCc1cn([C@H]2C[C@@H]3OP(=O)(O)OC[C@H]3O2)c(=O)[nH]c1=O.N | 20
